Source: article PMC5028085 (Drug Design, Development and Therapy, 2016)
Counter-ions that a name gives are not always drawn. Like-named read-outs stand apart in the source and are kept apart here. Marks after values point to notes of the source that are not given here.

Assays:
[1] = Observed clinical pharmacokinetics after oral sarpogrelate hydrochloride; format: in vivo, human
P-gp = P-gp (Homo sapiens, UniProt P08183); format: cell-based; conditions: for Permeability Papp,AB of loperamide / Permeability Papp,BA of loperamide / Inhibition (%): MDCK-II-P-gp; for Permeability Papp,AB of loperamide / Permeability Papp,BA of loperamide: loperamide 10 μM, mean ± SD (n=3); for Inhibition (%): loperamide transport
Chain of P-gp (P08183 whole entry): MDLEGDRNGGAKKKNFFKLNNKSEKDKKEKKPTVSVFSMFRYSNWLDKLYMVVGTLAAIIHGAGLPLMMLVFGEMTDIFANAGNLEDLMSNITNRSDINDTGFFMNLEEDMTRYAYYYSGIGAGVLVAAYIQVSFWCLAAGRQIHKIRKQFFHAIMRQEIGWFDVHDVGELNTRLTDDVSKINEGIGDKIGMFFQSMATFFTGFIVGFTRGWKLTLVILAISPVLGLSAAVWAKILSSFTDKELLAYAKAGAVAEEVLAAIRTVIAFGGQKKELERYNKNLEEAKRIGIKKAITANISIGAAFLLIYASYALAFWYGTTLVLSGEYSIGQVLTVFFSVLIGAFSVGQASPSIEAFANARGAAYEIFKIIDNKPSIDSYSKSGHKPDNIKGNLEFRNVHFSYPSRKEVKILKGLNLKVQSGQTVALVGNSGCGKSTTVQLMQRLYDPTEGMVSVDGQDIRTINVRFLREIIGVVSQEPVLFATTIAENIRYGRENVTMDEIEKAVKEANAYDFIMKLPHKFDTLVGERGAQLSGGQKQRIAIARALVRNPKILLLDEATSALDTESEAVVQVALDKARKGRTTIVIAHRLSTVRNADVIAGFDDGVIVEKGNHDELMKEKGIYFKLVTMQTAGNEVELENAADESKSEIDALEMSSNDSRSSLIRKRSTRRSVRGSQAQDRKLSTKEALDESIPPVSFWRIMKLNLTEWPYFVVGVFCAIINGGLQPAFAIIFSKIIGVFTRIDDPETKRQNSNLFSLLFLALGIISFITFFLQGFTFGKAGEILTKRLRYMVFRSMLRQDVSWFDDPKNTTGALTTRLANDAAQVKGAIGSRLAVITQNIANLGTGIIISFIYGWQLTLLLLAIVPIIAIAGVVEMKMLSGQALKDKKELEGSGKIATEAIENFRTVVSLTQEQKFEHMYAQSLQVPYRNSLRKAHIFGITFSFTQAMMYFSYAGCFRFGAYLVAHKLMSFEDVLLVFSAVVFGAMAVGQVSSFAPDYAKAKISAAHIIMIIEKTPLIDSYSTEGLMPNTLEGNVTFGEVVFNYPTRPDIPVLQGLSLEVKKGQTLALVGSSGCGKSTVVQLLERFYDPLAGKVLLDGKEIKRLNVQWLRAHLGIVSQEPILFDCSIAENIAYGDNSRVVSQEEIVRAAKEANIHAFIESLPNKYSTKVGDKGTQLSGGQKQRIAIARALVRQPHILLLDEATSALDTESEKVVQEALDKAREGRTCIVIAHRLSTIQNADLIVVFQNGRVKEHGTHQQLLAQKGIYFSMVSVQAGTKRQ

BCRP = biological target: T1, BCRP (Homo sapiens, UniProt Q9UNQ0); format: cell-based; conditions: for Permeability Papp,AB of prazosin / Permeability Papp,BA of prazosin / Inhibition (%): MDCK-II-BCRP; for Permeability Papp,AB of prazosin / Permeability Papp,BA of prazosin: prazosin 10 μM, mean ± SD (n=3); for Inhibition (%): prazosin transport; for inhibition of BCRP-mediated prazosin transport: all tested concentrations up to 10 μM
T1 sequence (Q9UNQ0 1-655): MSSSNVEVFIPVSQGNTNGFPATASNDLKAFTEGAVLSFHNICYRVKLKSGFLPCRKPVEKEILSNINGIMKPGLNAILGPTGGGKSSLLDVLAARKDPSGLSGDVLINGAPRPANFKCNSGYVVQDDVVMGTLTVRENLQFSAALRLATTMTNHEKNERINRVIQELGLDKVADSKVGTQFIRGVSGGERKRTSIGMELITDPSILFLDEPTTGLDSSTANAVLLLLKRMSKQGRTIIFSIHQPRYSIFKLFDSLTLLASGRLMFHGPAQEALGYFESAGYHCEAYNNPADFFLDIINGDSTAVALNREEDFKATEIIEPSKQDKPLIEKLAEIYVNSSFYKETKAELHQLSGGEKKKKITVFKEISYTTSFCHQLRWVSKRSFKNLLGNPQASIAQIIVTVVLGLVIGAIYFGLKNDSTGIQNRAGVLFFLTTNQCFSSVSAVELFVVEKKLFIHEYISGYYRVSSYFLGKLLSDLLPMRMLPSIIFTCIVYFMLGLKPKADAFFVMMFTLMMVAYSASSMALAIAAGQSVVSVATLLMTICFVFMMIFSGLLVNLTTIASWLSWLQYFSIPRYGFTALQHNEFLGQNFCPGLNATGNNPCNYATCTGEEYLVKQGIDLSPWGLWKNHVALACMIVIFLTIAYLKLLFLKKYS

[2] = Metabolic stability in pooled human liver microsomes for CLint; format: in vitro ADME; conditions: for microsomal CLint at 400 nM: human, pooled human liver microsomes
How it was run: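 Preincubated 5 min at 37°C, then incubated with 400 nM substrate up to 60–90 min. Run in duplicate, analysed by LC-MS/MS as % remaining vs time 0. t1/2 from initial log-linear slope; CLint = (0.693/t1/2)×(incubation volume/microsomal protein).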

MDCK-II-P-gp cells = experiment: MTT cytotoxicity assay in MDCK-II-P-gp cells; format: cell-based, canine; conditions: 1 hour incubation, highest drug concentration tested (10 μM)
MDCK-II-BCRP cells = experiment: MTT cytotoxicity assay in MDCK-II-BCRP cells; format: cell-based, canine; conditions: 1 hour incubation, highest drug concentration tested (10 μM)
CYP2D6 [3] = conditions: read-out: CYP2D6 Ki; competitive inhibition type, in vitro; cited from earlier work
[4] = cited from earlier work
UGT1A4 = conditions: M-1 glucuronidation; cited from earlier work
UGT1A9 = conditions: M-1 glucuronidation; cited from earlier work
UGT2B7 = conditions: M-1 glucuronidation; cited from earlier work
[5] = cited from earlier work; remark: listed apart in the source
[6] = PBPK input parameters predicted, defaulted, optimized or assumed in Simcyp; design: species or system human; conditions: Assumed from Reference 21
[7] = MTT cytotoxicity assay in MDCK-II-P-gp cells; format: cell-based, canine; conditions: dog
[8] = MTT cytotoxicity assay in MDCK-II-BCRP cells; format: cell-based, canine; conditions: dog
[9] = Metabolic stability of sarpogrelate in human intestinal microsomes; format: in vitro ADME; conditions: sarpogrelate 400 nM, 60-minute incubation; data not shown
[10] = Metabolic stability of sarpogrelate in human blood; format: in vitro ADME; conditions: sarpogrelate 400 nM, 60-minute incubation; data not shown
[11] = cited from earlier work; remark: listed apart in the source
[12] = high solubility and permeability profile; cited from earlier work
CYP2D6 [13] = conditions: cited from earlier work
CYP2D6 [14] = conditions: single coadministration with sarpogrelate hydrochloride 100 mg; cited from earlier work
[15] = multiple doses 100 mg tid for 1 day
[16] = observed, single oral 100 mg sarpogrelate hydrochloride, median (range), ref 20
[17] = human, MDCK-II-P-gp cell monolayer, probe loperamide (10 µM)
[18] = human, MDCK-II-BCRP cell monolayer, probe prazosin (10 µM)
[19] = single oral 100 mg sarpogrelate hydrochloride

COc1cccc(CCc2ccccc2OC[C@H](O)CN(C)C)c1 (racemic) [M-1, (R,S)-1-{2-[2-(3-methoxyphenyl)ethyl]-phenoxy}-3-(dimethylamino)-2-propanol]
observed ratio of AUC of M-1 to sarpogrelate ([1]; single oral 100 mg sarpogrelate hydrochloride, observed clinical data): 0.139 | Permeability Papp,AB of loperamide (P-gp; inhibitor 0.2 µM): 0.0894±0.0188 ×10^−6 cm/s | Permeability Papp,BA of loperamide (P-gp; inhibitor 0.2 µM): 1.95±0.0443 ×10^−6 cm/s | Permeability Papp,AB of loperamide (P-gp; inhibitor 2 µM): 0.0822±0.0192 ×10^−6 cm/s | Permeability Papp,BA of loperamide (P-gp; inhibitor 2 µM): 1.84±0.0249 ×10^−6 cm/s | Permeability Papp,AB of loperamide (P-gp; inhibitor 10 µM): 0.104±0.0243 ×10^−6 cm/s | Permeability Papp,BA of loperamide (P-gp; inhibitor 10 µM): 1.95±0.0403 ×10^−6 cm/s | Inhibition (%) (P-gp; inhibitor 0.2 µM): 2.00% | Inhibition (%) (P-gp; inhibitor 2 µM): 7.82% | Inhibition (%) (P-gp; inhibitor 10 µM): 2.91% | inhibition of P-gp-mediated loperamide transport (P-gp; all tested concentrations up to 10 μM): < 10% | Permeability Papp,AB of prazosin (BCRP; inhibitor 0.2 µM): 0.891±0.0355 ×10^−6 cm/s | Permeability Papp,BA of prazosin (BCRP; inhibitor 0.2 µM): 3.42±0.0237 ×10^−6 cm/s | Permeability Papp,AB of prazosin (BCRP; inhibitor 2 µM): 0.813±0.0547 ×10^−6 cm/s | Permeability Papp,BA of prazosin (BCRP; inhibitor 2 µM): 3.31±0.0467 ×10^−6 cm/s | Permeability Papp,AB of prazosin (BCRP; inhibitor 10 µM): 0.811±0.0111 ×10^−6 cm/s | Permeability Papp,BA of prazosin (BCRP; inhibitor 10 µM): 3.32±0.0139 ×10^−6 cm/s | Inhibition (%) (BCRP; inhibitor 0.2 µM): 0.380% | Inhibition (%) (BCRP; inhibitor 2 µM): 0.771% | Inhibition (%) (BCRP; inhibitor 10 µM): 0.381% | inhibition of BCRP-mediated prazosin transport (BCRP): did not inhibit | Additional CLint in HLM (NADPH generating system) ([2]; 400 nM M-1 in HLM with NADPH generating system): 150 μL/min/mg protein | cell viability (MTT assay) (MDCK-II-P-gp cells): > 97% | cell viability (MTT assay) (MDCK-II-BCRP cells): > 97% | Ki (CYP2D6 [3]): 0.12 µM | observed values of AUC0–24 h (range across studies) [4, 15]: 246.2 to 267.2 ng·h/mL | Tmax [4, 16]: 1.0 (0.33–1.5) ^a hours | CLint by rUGT1A4 (UGT1A4): 0.63 μL/min/mg protein | CLint by rUGT1A9 (UGT1A9): 1.30 μL/min/mg protein | CLint by rUGT2B7 (UGT2B7): 0.32 μL/min/mg protein | fup (fraction unbound in plasma) [5]: 0.03

COc1cccc(CCc2ccccc2OCC(CN(C)C)OC(=O)CCC(=O)O)c1 (racemic) [Sarpogrelate, (R,S)-1-{2-[2-(3-methoxyphenyl)ethyl]-phenoxy}-3-(dimethylamino)-2-propyl hydrogen succinate hydrochloride]
CLpo (oral systemic clearance) ([1]; Calculated from clinical data): 140 L/h | inhibition at 1 h (P-gp; [17]): < 10% | inhibition at 1 h, 0.2 µM (P-gp; [17]): 9.18% | inhibition at 1 h, 2 µM (P-gp; [17]): 9.72% | inhibition at 1 h, 10 µM (P-gp; [17]): 9.95% | inhibition of BCRP-mediated prazosin transport (BCRP): did not inhibit | inhibition at 1 h, 0.2 µM (BCRP; [18]): 2.69% | inhibition at 1 h, 2 µM (BCRP; [18]): 9.62% | inhibition at 1 h, 10 µM (BCRP; [18]): 0.38% | microsomal CLint at 400 nM ([2]; pH 7.4, CLint for M-1 formation (carboxylesterase-mediated CLint), 400 nM sarpogrelate, HLM 0.1 mg/mL, no cofactor): 32.6 µL/min/mg | microsomal CLint at 400 nM ([2]; pH 7.5, carboxylesterase and UDPGA-dependent CLint, 400 nM sarpogrelate in HLM with UDPGA): 50 ± 7.89 µL/min/mg | Lag time [6]: 0 h | fa (fraction absorbed in the gastrointestinal tract) [6]: 1.0 | viability at 1 h, 10 µM [7]: > 97% | viability at 1 h, 10 µM [8]: > 97% | formation of M-1 in human intestinal microsomes [9]: not observed | formation of M-1 in human blood [10]: not observed | Ki (CYP2D6 [3]): 1.24 µM | Tmax ([4]; humans, 100 mg oral dose): 0.889 ± 0.651 h | observed values of AUC0–24 h (range across studies) [4, 15]: 1,291–1,773 ng h/mL | observed values of Cmax (range across studies) [4, 15]: 0.466 to 0.7816 µg/mL | Tmax [4, 16]: 0.67 (0.3–1.5) ^a hours | Tmax ([4]; observed, single oral 100 mg sarpogrelate hydrochloride, median (range), ref 22): 1.00 (1.0–4.0) ^a hours | observed values of AUC (range across studies) [4, 19]: 0.3483 to 0.6215 µg·h/mL | observed values of Cmax (range across studies) [4, 19]: 0.343 to 0.6351 µg/mL | unchanged sarpogrelate in urine or feces ([4]; up to 24 hours after a 100 mg oral dose, humans): no unchanged sarpogrelate was detected | Log P ([11]; PBPK input, reference cell empty, apparently ref www.Chembase.cn): 1.12 | PSA ([11]; ref www.Chembase.cn): 85.3 | plasma protein binding [5]: approximately 95% | biopharmaceutics classification system (BCS) class [12]: Class I

CNCCCN1c2ccccc2CCc2ccccc21 [Desipramine, desipramine]
metabolized fraction by CYP2D6 (CYP2D6 [13]): 0.88

COc1ccc2c(c1)[C@]13CCCC[C@@H]1[C@H](C2)N(C)CC3 [Dextromethorphan, dextromethorphan]
metabolized fraction by CYP2D6 (CYP2D6 [13]): 0.96

COCCc1ccc(OCC(O)CNC(C)C)cc1 (stereo not drawn) [Metoprolol, metoprolol]
fold increase of AUCt of metoprolol (observed) (CYP2D6 [14]): 1.53 fold | fold increase of Cmax of metoprolol (observed) (CYP2D6 [14]): 1.62 fold | metabolized fraction by CYP2D6 (CYP2D6 [13]): 0.83
